Laboratory results: publication PMC8317634 (Journal of the Endocrine Society, 2021)
Values belong to the compound of their own block, whether it stands above or below them.

Tests used:
recombinant NEP = assay: ANP degradation by recombinant NEP; assay type: biochemical; details: MALDI-TOF
[1] = used to correct the oral dose; species and source not given; cited from earlier work
female C57BL/6JRj mice [2] = assay: Female mice given water instead of amino acids; assay type: in vivo; details: sacubitril coadministered with vehicle, GRA or Ex9-39 vs these alone; n = 3
Summary of the method: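 Female C57BL/6JRj mice were fasted 3 h with free water. They received GRA (100 mg/kg, oral gavage suspension) or its vehicle at –180 min, or Ex9-39 (100 µg i.p.) at –15 min. Sacubitril (0.7 nmol/g BW, oral gavage; DMSO diluted in PBS) or PBS/0.7% DMSO was given at –30 min, then water at 0 min. Retrobulbar blood was taken at 0–180 min for plasma glucagon by 2-site enzyme immunoassay.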

male C57BL/6JRj mice = assay: Oral amino acid challenge in male mice treated with sacubitril; assay type: in vivo; details: AA challenge, n = 6
Summary of the method: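 Male C57BL/6JRj mice (~22 g) were acclimatized for at least 1 week. At –30 min they received sacubitril (0.7 nmol/g BW; DMSO stock diluted in PBS) or vehicle (PBS, 0.7% DMSO) by oral gavage. Amino acids (34 mg, Vamin solution) were gavaged at 0 min. Tail blood was sampled at 0, 10, 15, 30, 60 and 180 min for glucometer glucose and EDTA plasma. Plasma glucagon was measured by two-site enzyme immunoassay; L-amino acids and urea by kits.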

[3] = tested on: GLP-1R^–/– mice and GLP-1R^+/+ mice; assay type: in vivo; details: sacubitril at -30 min, AAs 34 mg oral
female C57BL/6JRj mice [4] = assay: Oral amino acid challenge in female mice treated with sacubitril, GRA or Ex9-39; assay type: in vivo; details: AAs 34 mg oral
Summary of the method: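 Female C57BL/6JRj mice (n = 7-10) were fasted 3 h. They were pretreated with GRA vehicle or GRA (100 mg/kg oral) at –180 min, or Ex9-39 (100 µg i.p.) at –15 min. Sacubitril (oral gavage) or PBS/0.7% DMSO was given at –30 min. An amino-acid mixture (34 mg, oral gavage) followed at 0 min. Blood glucose was measured from tail bleeds by handheld glucometer at 0, 10, 15, 30, 60 and 180 min.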

NEP activity = target: T1, NEP activity (Mus musculus, UniProt Q61391); assay: Inhibition of NEP activity in mice by oral sacubitril; assay type: in vivo; details: sacubitril 0.7 nmol/g BW, oral gavage; data not shown
T1 sequence (Q61391 1-750): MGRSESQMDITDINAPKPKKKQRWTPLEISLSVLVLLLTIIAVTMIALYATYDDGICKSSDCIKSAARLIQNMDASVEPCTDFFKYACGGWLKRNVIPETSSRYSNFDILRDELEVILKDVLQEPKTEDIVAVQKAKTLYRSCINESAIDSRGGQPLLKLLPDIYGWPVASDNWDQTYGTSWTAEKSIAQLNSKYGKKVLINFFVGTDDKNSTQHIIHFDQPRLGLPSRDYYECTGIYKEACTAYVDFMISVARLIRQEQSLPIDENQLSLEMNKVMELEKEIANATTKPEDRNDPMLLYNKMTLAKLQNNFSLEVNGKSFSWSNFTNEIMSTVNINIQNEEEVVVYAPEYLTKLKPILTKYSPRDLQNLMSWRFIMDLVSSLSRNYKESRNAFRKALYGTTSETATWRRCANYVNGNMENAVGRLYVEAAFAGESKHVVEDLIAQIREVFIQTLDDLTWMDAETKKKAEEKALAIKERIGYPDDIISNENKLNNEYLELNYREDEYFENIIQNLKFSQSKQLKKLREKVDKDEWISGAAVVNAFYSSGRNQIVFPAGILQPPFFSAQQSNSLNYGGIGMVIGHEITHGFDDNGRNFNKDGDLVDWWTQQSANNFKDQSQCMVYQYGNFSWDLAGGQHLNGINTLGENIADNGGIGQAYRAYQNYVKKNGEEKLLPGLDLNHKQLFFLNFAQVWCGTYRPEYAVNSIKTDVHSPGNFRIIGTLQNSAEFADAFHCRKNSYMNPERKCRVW

healthy young men = assay: Single dose of sacubitril/valsartan; assay type: in vivo, human; details: valsartan alone 206 mg; n = 3
Summary of the method: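 Healthy men meeting the crossover-trial inclusion criteria (n = 3) received valsartan 206 mg 30 min before a solid mixed meal (42 g carbohydrate, 25 g fat, 26 g protein), or the meal alone, on separate occasions. Blood was drawn at –60, –15, 0, 30, 45, 90 and 180 min. Plasma glucagon was measured by validated 2-site enzyme immunoassay, and the postprandial response was expressed as incremental AUC.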

[5] = tested on: individuals with obesity and hypertension; assay: 8 weeks treatment, fasting plasma before and after; assay type: in vivo, human; details: amlodipine 10 mg once a day, n = 7, control group
Summary of the method: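 Multicentre, randomized, double-blinded study in adults with hypertension and obesity. Participants received amlodipine 10 mg once daily (n = 7) or sacubitril/valsartan 194 mg/206 mg once daily (n = 7) for 8 weeks. Plasma was sampled after an overnight fast before and after treatment. Glucagon was measured by validated 2-site enzyme immunoassay and L-amino acids by a commercial kit.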

Compound: C[C@H](C[C@@H](Cc1ccc(-c2ccccc2)cc1)NC(=O)CCC(=O)O)C(=O)O [sacubitrilat]
effect on NEP-induced ANP cleavage (recombinant NEP; sacubitrilat added): prevented by the addition of sacubitrilat

inhibition of NEP activity in mice (NEP activity): ~ 60%
Compound: CCOC(=O)[C@H](C)C[C@@H](Cc1ccc(-c2ccccc2)cc1)NC(=O)CCC(=O)O [sacubitril]
bioavailability [1]: 60%
plasma concentrations of glucagon, water instead of AAs (female C57BL/6JRj mice [2]): increased numerically
blood glucose or plasma concentrations of AAs, male mice (male C57BL/6JRj mice): without altering blood glucose or plasma concentrations of AAs
plasma concentrations of glucagon, male mice (male C57BL/6JRj mice): increased plasma concentrations of glucagon
plasma concentrations of urea, male mice (male C57BL/6JRj mice): did not increase plasma concentrations of urea
plasma AA iAUC in GLP-1^–/– mice ([3]; mean ± SD, vehicle 255 ± 118, P = .05): 376 ± 67
augmenting effect on AA-stimulated glucagon levels in GLP-1R^+/+ mice ([3]; time point 15 minutes, P = .02): apparent only in littermate controls
glucagon response to AAs in GLP-1R^–/– mice ([3]; vs vehicle): did not, however, increase the glucagon response to AAs
blood glucose concentrations in response to an AA challenge in GLP-1R^–/– mice ([3]; vs vehicle, P = .03): increased blood glucose concentrations
plasma concentrations of glucagon, coadministration with Ex9-39 vs Ex9-39 alone (female C57BL/6JRj mice [4]; sacubitril 0.7 nmol/g BW + Ex9-39 100 µg): increased plasma concentrations of glucagon more
plasma concentrations of amino acids vs vehicle (female C57BL/6JRj mice [4]; sacubitril 0.7 nmol/g BW oral): no effect on plasma concentrations of amino acids
blood glucose concentrations in response to an AA challenge (female C57BL/6JRj mice [4]; sacubitril 0.7 nmol/g BW oral, vs vehicle): no significant increase

Compound: CCCCC(=O)N(Cc1ccc(-c2ccccc2-c2nnn[nH]2)cc1)[C@H](C(=O)O)C(C)C [valsartan]
effect on postprandial plasma concentrations of glucagon vs control (healthy young men): no effect

Compound: atrial natriuretic peptide [ANP]
degradation of ANP by NEP (recombinant NEP; positive control, recombinant NEP, Supplementary Fig. 2A and 2B): NEP cleavage resulted in the formation of a known substrate (m/z 2585)

Compound: CCOC(=O)C1=C(COCCN)NC(C)=C(C(=O)OC)C1c1ccccc1Cl (centres unmarked) [amlodipine]
plasma concentrations of glucose, glucagon, or AAs, after vs before [5]: no significant changes
